Data on 10 compounds can be found in ChEMBL document CHEMBL1147877, “Synthesis of novel triheterocyclic thiazoles as anti-inflammatory and analgesic agents” (2007).

SMILES strings stand for the structures.

For assay [1], the system named is Mus musculus. The assay can be described thus: Acute toxicity in Albino mouse at 100 mg/kg after 24 hrs. The format is functional, organism-based. Set-up: dose 100 mg/kg. A digest of the protocol:
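Albino mice (20–25 g), fasted overnight, dosed across 1000–100 mg/kg body weight and watched for 24 h for signs of acute toxicity, e.g. raised or lowered motor activity, tremors, convulsion, sedation, lacrimation.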

Assay [2] concerns Mus musculus. The assay can be described thus: Analgesic activity in Albino mouse assessed as inhibition of acetic acid-induced writhing responses at 100 mg/kg, po. On the set-up: scale not given: the % may be the effect or the level left.
Assay [3] deals with Rattus norvegicus. The assay can be described thus: Antiinflammatory activity in rat assessed as inhibition of formalin-induced paw oedema at 100 mg/kg, ip after 2 hrs. The format is functional. Particulars: route intraperitoneal. The method, boiled down:
(§1)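 Albino rats of either sex, six per group, with plain 2% CMC as control. Formalin injected into the paw to induce oedema. Paw volume measured by plethysmograph (mercury displacement) immediately after injection (0 h), then at 0.5, 1, 2, 4, 8, 12 and 24 h. Results given as % inhibition of inflammation. P < 0.05 taken as significant.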

The test system of assay [4] is Rattus norvegicus. The assay can be described thus: Antiinflammatory activity in rat assessed as inhibition of formalin-induced paw oedema at 100 mg/kg, ip after 1 hr. Particulars: route intraperitoneal. The class given is functional. A digest of the protocol:
as §1

Assay [5] concerns Rattus norvegicus. The assay can be described thus: Antiinflammatory activity in rat assessed as inhibition of formalin-induced paw oedema at 100 mg/kg, ip after 12 hrs. As to conditions: route intraperitoneal. The format is functional. A digest of the protocol: as §1
The subject of assay [6] is Rattus norvegicus. The assay can be described thus: Antiinflammatory activity in rat assessed as inhibition of formalin-induced paw oedema at 100 mg/kg, ip after 24 hrs. The class given is functional. Particulars: route intraperitoneal. The method, boiled down: as §1
In assay [7] the test system is Rattus norvegicus. The assay can be described thus: Antiinflammatory activity in rat assessed as inhibition of formalin-induced paw oedema at 100 mg/kg, ip after 8 hrs. The class given is functional. As to conditions: route intraperitoneal. A digest of the protocol: as §1
The test system of assay [8] is Rattus norvegicus. The assay can be described thus: Antiinflammatory activity in rat assessed as inhibition of formalin-induced paw oedema at 100 mg/kg, ip after 0.5 hrs. The format is functional. Particulars: route intraperitoneal. A digest of the protocol:
as §1

Assay [9] concerns Rattus norvegicus. The assay can be described thus: Antiinflammatory activity in rat assessed as inhibition of formalin-induced paw oedema at 100 mg/kg, ip after 4 hrs. The class given is functional. As to conditions: route intraperitoneal. The method, boiled down: as §1
The test system of assay [10] is Rattus norvegicus. The assay can be described thus: Antiinflammatory activity in rat assessed as inhibition of formalin-induced paw oedema at 100 mg/kg, ip. The class given is functional. Particulars: route intraperitoneal. A digest of the protocol:
as §1

Turning to `O=c1cc(CNc2nc(-c3cc4ccccc4oc3=O)cs2)c2ccc(Cl)cc2[nH]1`, in assay [1], the Activity entry was “Not toxic”.

The inhibition in vivo is how much of the control response was suppressed. In the case of `Cc1cccc2c(CNc3nc(-c4cc5cc(Br)ccc5oc4=O)cs3)cc(=O)[nH]c12`, the results for the Activity in assay [2] and in assay [1] were 35.05% and “Not toxic”, respectively. For the same compound, the inhibition in vivo at 100 mg/kg is 9.19% in assay [3]; 8.76% in assay [4]; 24.1% in assay [5]; 16.9% in [6]; 18.5% in [7]; 3.12% in assay [8]. Moreover, the inhibition in vivo at 100 mg/kg was 14.5% in assay [9] and 1.6% in assay [10].

As to `CC(=O)Oc1ccccc1C(=O)O` [ASPIRIN], the Activity in [2] worked out at 81.56%. Also, the inhibition in vivo at 100 mg/kg was found to be 29.9% in assay [3]; 17.1% in [4]; 22.2% in [5]; 17.4% in [6]; 39.7% in assay [7]; 9.76% in [8]. The inhibition in vivo at 100 mg/kg in assay [9] was found to be 49.9%; in assay [10], 5.97%.

In the case of `O=c1cc(CNc2nc(-c3cc4ccccc4oc3=O)cs2)c2cc(Cl)ccc2[nH]1`, the Activity result in assay [1] was “Not toxic”.

As to `Cc1cccc2c(CNc3nc(-c4cc5cc(Br)cc(Br)c5oc4=O)cs3)cc(=O)[nH]c12`, the Activity was 62.73% in [2] and “Not toxic” in [1]. The inhibition in vivo at 100 mg/kg in [3] amounted to 16.3%; in assay [4] it was 11.3%; in assay [5] it was 16.7%; in assay [6], 9.78%; in assay [7] it was 33.7%; in assay [8] it was 3.65%. Also, the inhibition in vivo at 100 mg/kg was determined as 22.7% in assay [9] and 2.65% in [10].

Regarding `O=c1cc(CNc2nc(-c3cc4cc(Br)cc(Br)c4oc3=O)cs2)c2cc(Cl)ccc2[nH]1`, the results for the Activity in assay [2] and in assay [1] were 48.7% and “Not toxic”, respectively. The inhibition in vivo at 100 mg/kg in [3] stood at 17.8%; in assay [4], 13.8%; in [5], 14.4%; in assay [6], 9.35%; in assay [7], 21.9%; in assay [8] it was 6.75%. The inhibition in vivo at 100 mg/kg in assay [9] was determined as 29.8%; in [10] it was 2.85%.

Consider `O=c1cc(CNc2nc(-c3cc4cc(Br)cc(Br)c4oc3=O)cs2)c2ccc(Cl)cc2[nH]1`, for which the Activity in assay [2] is 78.22%; in [1], “Not toxic”. Further, the inhibition in vivo at 100 mg/kg in assay [3] turned out to be 13%; in assay [4] it was 12.6%; in [5], 18.7%; in assay [6], 10.6%; in assay [7], 41.5%; in [8], 3.27%. Also, the values for the inhibition in vivo at 100 mg/kg in [9] and in assay [10] were 34.5% and 2.89%, respectively.

With `Cc1cccc2c(CNc3nc(-c4cc5ccccc5oc4=O)cs3)cc(=O)[nH]c12`, the Activity result in assay [1] was “Not toxic”.

Take `O=c1cc(CNc2nc(-c3cc4cc(Br)ccc4oc3=O)cs2)c2cc(Cl)ccc2[nH]1`: the results for the Activity in assay [2] and in assay [1] were 88.89% and “Not toxic”, respectively. Further, the inhibition in vivo at 100 mg/kg in assay [3] is 5.26%; in assay [4] it was 4.42%; in assay [5], 15.6%; in assay [6], 9.08%; in assay [7] it was 28.6%; in [8], 4.11%. In addition, the inhibition in vivo at 100 mg/kg was determined as 19.8% in [9] and 3.03% in assay [10].

Regarding `O=c1cc(CNc2nc(-c3cc4cc(Br)ccc4oc3=O)cs2)c2ccc(Cl)cc2[nH]1`, the Activity in [2] is 64.94%; in assay [1], “Not toxic”. The inhibition in vivo at 100 mg/kg in [3] was 9.09%; in [4], 5.8%; in [5], 23.2%; in [6] it was 18.4%; in assay [7], 24.5%; in [8], 5.26%. Also, the inhibition in vivo at 100 mg/kg in assay [9] worked out at 13.3%; in assay [10], 2.4%.
